The inhibition is how much of the control response was suppressed. Low values mean a weak effect, high ones a strong effect. As usually defined, the Ki is the equilibrium dissociation constant of an inhibitor or competing ligand from its target.

In test [1] the target is Adenosine receptor A2a (Homo sapiens) (UniProt P29274). Description: Displacement of [3H]ZM2421385 from adenosine A2A receptor expressed in human HeLa cell membranes at 1 uM incubated for 30 mins by scintillation counting method. To be noted: Cell membrane.
Test [2] addresses T1, Adenosine receptor A1 (Homo sapiens) (UniProt P30542).
T1 sequence (whole entry): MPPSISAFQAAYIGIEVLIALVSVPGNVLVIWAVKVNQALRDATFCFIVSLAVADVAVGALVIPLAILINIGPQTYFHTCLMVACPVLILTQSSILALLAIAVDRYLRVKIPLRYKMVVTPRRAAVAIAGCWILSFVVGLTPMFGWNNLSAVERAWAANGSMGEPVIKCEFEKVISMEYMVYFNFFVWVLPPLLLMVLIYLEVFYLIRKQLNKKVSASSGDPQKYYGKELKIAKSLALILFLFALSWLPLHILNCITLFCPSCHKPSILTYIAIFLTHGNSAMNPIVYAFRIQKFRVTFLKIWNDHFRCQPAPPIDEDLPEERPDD
Put plainly: Displacement of [3H]DPCPX from human adenosine A1 receptor expressed in CHO cell membranes at 1 uM incubated for 60 mins by scintillation counting method. To be noted: Cell membrane.

In a further test the target is T2, Adenosine receptor A2b (Homo sapiens, UniProt P29275).
T2 sequence (P29275 whole entry): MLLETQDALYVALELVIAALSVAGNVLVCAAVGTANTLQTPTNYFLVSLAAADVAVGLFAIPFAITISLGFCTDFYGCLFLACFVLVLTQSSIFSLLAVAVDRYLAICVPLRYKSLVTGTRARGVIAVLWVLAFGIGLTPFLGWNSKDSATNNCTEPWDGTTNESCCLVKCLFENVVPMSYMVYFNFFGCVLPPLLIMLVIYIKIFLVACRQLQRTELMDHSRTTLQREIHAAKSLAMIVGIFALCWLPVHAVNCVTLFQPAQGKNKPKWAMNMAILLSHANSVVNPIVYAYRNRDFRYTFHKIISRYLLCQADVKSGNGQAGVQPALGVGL
Put plainly: Displacement of [3H]DPCPX from human adenosine A2B receptor expressed in HEK293 cell membranes incubated for 30 mins by scintillation counting method. Details: species or system Cell membrane. Background: Loss of bound radioactivity is the signal in a displacement assay; it reports binding, not function.

The target of test [3] is T3, Adenosine receptor A3 (Homo sapiens) (UniProt P0DMS8).
T3 sequence (whole entry): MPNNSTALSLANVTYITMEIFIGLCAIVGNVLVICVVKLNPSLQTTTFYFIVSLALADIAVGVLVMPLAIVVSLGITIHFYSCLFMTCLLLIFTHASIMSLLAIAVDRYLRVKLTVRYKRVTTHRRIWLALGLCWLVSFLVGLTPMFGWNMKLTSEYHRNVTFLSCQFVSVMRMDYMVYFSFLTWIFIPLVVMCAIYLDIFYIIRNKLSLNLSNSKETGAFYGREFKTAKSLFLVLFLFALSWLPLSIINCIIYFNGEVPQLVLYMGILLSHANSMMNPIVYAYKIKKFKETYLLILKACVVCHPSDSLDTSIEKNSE
Description: Displacement of [3H]NECA from adenosine A3 receptor expressed in human HeLa cell membranes at 1 uM incubated for 180 mins by scintillation counting method. As to conditions: Cell membrane. The method, boiled down:
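hA3AR in HeLa membranes (3 pmol/mg protein) with 10 nM [3H]NECA (KD 8.7 nM); nonspecific binding with 100 μM R-PIA; incubated 180 min at 25 °C, washed, filtered, radioactivity counted.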

Sequence of Adenosine receptor A2a (Homo sapiens) (P29274 whole entry): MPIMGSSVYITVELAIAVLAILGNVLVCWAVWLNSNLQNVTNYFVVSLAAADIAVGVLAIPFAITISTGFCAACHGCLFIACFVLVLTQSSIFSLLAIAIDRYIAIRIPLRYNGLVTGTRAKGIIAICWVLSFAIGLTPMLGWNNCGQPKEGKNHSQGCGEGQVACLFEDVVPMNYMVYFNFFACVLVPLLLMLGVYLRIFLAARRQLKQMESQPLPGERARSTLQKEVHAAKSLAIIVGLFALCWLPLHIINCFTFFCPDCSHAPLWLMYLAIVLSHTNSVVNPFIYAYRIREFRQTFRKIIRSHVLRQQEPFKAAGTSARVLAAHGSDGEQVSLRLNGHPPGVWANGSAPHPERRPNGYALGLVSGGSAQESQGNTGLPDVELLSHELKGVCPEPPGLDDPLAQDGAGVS

For the compound `CCOC(=O)C1=C(C)NC(=O)N[C@@H]1c1ccsc1`, the inhibition in test [1] came to 9%; in test [2], 10%; in test [3], 6%. In addition, on Adenosine receptor A2b, the affinity corresponds to a Ki of 11.1 nM.
For the compound `CC1=C(C(=O)OC(C)C)[C@@H](c2ccco2)NC(=S)N1`, the inhibition in test [1] was determined as 13%; in test [2], 8%; in test [3], 1%. At Adenosine receptor A2b, this compound came in with a Ki of 6.3 nM.
For `COC(=O)C1=C(C)N=C(S)NC1c1ccco1` (racemic), the inhibition in test [1] came to 20%; in test [2] it was 11%; in test [3] it was 1%. The affinity on Adenosine receptor A2b corresponds to a Ki of 984 nM.
In the case of `CC1=C(C(=O)OCc2ccccc2)C(c2ccsc2)NC(=O)N1C` (racemic), the results for the inhibition in test [1], in test [2] and in test [3] were 30%, 46% and 14%, respectively. On Adenosine receptor A2b, this compound showed a Ki of 4520 nM.
For `CC1=C(C(=O)OCC(C)C)C(c2ccsc2)NC(=O)N1` (racemic) the same measures were 37%, 56%, 21% and 1190 nM.
Turning to `CC1=C(C(=O)OCc2ccccc2)C(c2cccs2)NC(=O)N1` (racemic), the inhibition in test [1] was determined as 30%; in test [2] it was 45%; in test [3] it was 8%. The compound further gave a Ki on Adenosine receptor A2b of 1920 nM.
For `CC1=C(C(=O)OCc2ccccc2)C(c2ccco2)NC(=O)N1` (racemic) the same measures were 26%, 36%, 3% and 887 nM.
For `CC1=C(C(=O)CC(C)C)C(c2ccoc2)NC(=O)N1` (racemic) the same measures were 20%, 23%, 18% and 1010 nM.
In the case of `CCCOC(=O)C1=C(C)NC(=O)NC1c1cccs1` (racemic), the inhibition came to 30% in test [1], 43% in test [2] and 32% in test [3]. The same compound displayed a Ki at Adenosine receptor A2b of 1520 nM.
Regarding `CCC(C)OC(=O)C1=C(C)NC(=O)NC1c1ccco1` (racemic), the inhibition in test [1] stood at 1%; in test [2], 6%; in test [3] it was 3%. Also, on Adenosine receptor A2b, the Ki was 84.3 nM.
Take `CC1=C(C(=O)OC2CCCC2)C(c2ccco2)NC(=O)N1` (racemic): the inhibition in test [1] came out at 23%; in test [2], 1%; in test [3] it was 14%. The inhibition constant Ki on Adenosine receptor A2b turned out to be 577 nM.
On to `CC1=C(C(=O)OC(C)(C)C)C(c2ccoc2)NC(=S)N1` (racemic), for which the inhibition in test [1] was 15%; in test [2], 18%; in test [3] it was 19%. Besides, the affinity at Adenosine receptor A2b corresponds to a Ki of 1890 nM.
Regarding `CCC(C)OC(=O)C1=C(C)NC(=O)NC1c1ccoc1` (racemic), the inhibition in test [1] was 1%; in test [2], 13%; in test [3] it was 11%. Also, the Ki on Adenosine receptor A2b was determined as 201 nM.
For `CC1=C(C(=O)C2CC2)C(c2ccco2)NC(=O)N1` (racemic) the same measures were 2%, 2%, 7% and 1060 nM.
For `CC1=C(c2ncc(C)o2)C(c2ccoc2)NC(=O)N1` (racemic) the same measures were 14%, 21%, 1% and 801 nM.
For `CC1=C(C(=O)OCC(C)C)C(c2ccco2)NC(=O)N1` (racemic) the same measures were 36%, 27%, 13% and 199 nM.
As for `CC1=C(C(=O)OC2CCC2)C(c2ccoc2)NC(=O)N1` (racemic), the results for the inhibition in test [1], in test [2] and in test [3] were 32%, 20% and 1%, respectively. Moreover, at Adenosine receptor A2b, the Ki turned out to be 307 nM.
For `CC1=C(c2ncc(C)o2)C(c2ccco2)NC(=O)N1` (racemic), the inhibition was determined as 23% in test [1], 27% in test [2] and 4% in test [3]. At Adenosine receptor A2b, this compound came in with a Ki of 905 nM.
For `CC1=C(C(=O)OCC2CC2)C(c2ccco2)NC(=O)N1` (racemic) the same measures were 36%, 29%, 1% and 138 nM.
As to `CC1=C(C(=O)OCc2ccccc2)C(c2ccoc2)NC(=O)N1` (racemic), the inhibition was 24% in test [1], 41% in test [2] and 1% in test [3]. At Adenosine receptor A2b, this compound registered a Ki of 6650 nM.
For `CCCOC(=O)C1=C(C)NC(=O)NC1c1ccsc1` (racemic) the same measures were 48%, 44%, 6% and 201 nM.
Consider `CCCOC(=O)C1=C(C)NC(=O)NC1c1ccoc1` (racemic), for which the inhibition in test [1] stood at 45%; in test [2], 50%; in test [3], 11%. This compound returned a Ki at Adenosine receptor A2b of 1190 nM.
As for `CC1=C(C(=O)CC(C)C)C(c2ccco2)NC(=O)N1` (racemic), the inhibition in test [1] was 6%; in test [2], 16%; in test [3], 31%. For the same compound, on Adenosine receptor A2b, the affinity, expressed as Ki, was 240 nM.
As for `CC1=C(C(=O)OC2CCC2)C(c2ccco2)NC(=O)N1` (racemic), the inhibition turned out to be 41% in test [1], 19% in test [2] and 1% in test [3]. On Adenosine receptor A2b, this compound gave a Ki of 95.1 nM.
For `CC1=C(C(=O)OCC(C)C)C(c2cccs2)NC(=O)N1` (racemic) the same measures were 12%, 25%, 11% and 2130 nM.
For `CC1=C(C(=O)SC(C)C)C(c2ccoc2)NC(=O)N1` (racemic) the same measures were 2%, 9%, 3% and 637 nM.
For the compound `CCCC(=O)C1=C(C)NC(=O)NC1c1ccco1` (racemic), the inhibition in test [1] was 6%; in test [2], 1%; in test [3], 1%. The affinity on Adenosine receptor A2b corresponds to a Ki of 807 nM.
In the case of `CC1=C(C(=O)OC2CCCC2)C(c2ccoc2)NC(=O)N1` (racemic), the inhibition in test [1] was determined as 1%; in test [2], 6%; in test [3], 1%. For the same compound, the Ki at Adenosine receptor A2b is 1010 nM.
For the compound `CC1=C(C(=O)OCC2CCC2)C(c2ccco2)NC(=O)N1` (racemic), the inhibition in test [1] was 22%; in test [2], 42%; in test [3], 1%. On Adenosine receptor A2b, this compound came in with a Ki of 561 nM.
With `CC1=C(C(=O)CC(C)C)C(c2ccsc2)NC(=O)N1` (racemic), the inhibition in test [1] is 19%; in test [2] it was 37%; in test [3] it was 14%. This compound came in with a Ki at Adenosine receptor A2b of 1000 nM.
For `CC1=C(c2ncc(C)o2)C(c2ccsc2)NC(=O)N1` (racemic) the same measures were 20%, 34%, 2% and 1130 nM.
Take `CC1=C(C(=O)OC(C)(C)C)C(c2ccoc2)NC(=O)N1` (racemic): the figures for the inhibition in test [1], in test [2] and in test [3] were 9%, 11% and 2%, respectively. The compound further registered a Ki at Adenosine receptor A2b of 4440 nM.

Source of the values: ChEMBL document CHEMBL4765483 (J Med Chem, 2021).
